pIC50: −log10 of the molar value. Activity calls are given as the source filed them. No cut-off for these calls is given here.
Key:
A-375 [1] = test: Cell cycle arrest in human A375 cells assessed as accumulation at G0/G1 phase at 8 uM after 72 hrs by propidium iodide staining based flow cytometry (reference value: 83.6%); format: functional
A-375 [2] = test: Induction of apoptosis in human A375 cells assessed as necrotic cells at 16 uM after 72 hrs by Annexin/propidium iodide staining based flow cytometry (reference value: 1.36%); format: functional
Homo sapiens = species on record: Homo sapiens; test: Induction of DNA damage in human A375 cells assessed as increase in gammaH2AX level at 16 uM after 48 hrs by high throughput assay relative to control; format: cell-based
Outline: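 A375 cells were exposed for 48 h at 8 and 16 µM. Histone H2AX phosphorylation (γH2AX, a double-strand-break marker) was detected with the EpiQuik In Situ DNA Damage Assay kit following the maker's protocol. Results are expressed as percent of the untreated control, as mean ± SD (n=3), with a t-test for significance.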

A-375 [3] = test: Induction of apoptosis in human A375 cells assessed as live cells at 16 uM after 72 hrs by Annexin/propidium iodide staining based flow cytometry (reference value: 86.07%); format: functional
A-375 [4] = test: Induction of apoptosis in human A375 cells after 72 hrs by Annexin/propidium iodide staining based flow cytometry; format: functional, cell-based
A-375 [5] = test: Induction of apoptosis in human A375 cells assessed as necrotic cells at 2 uM after 72 hrs by Annexin/propidium iodide staining based flow cytometry (reference value: 1.36%); format: functional
Histone deacetylase 1 = Histone deacetylase 1 (Homo sapiens, UniProt Q13547); test: Inhibition of recombinant human HDAC1 (482 residues) expressed in baculovirus infected insect cells preincubated with enzyme followed by flour de lys-green substrate addition measured after 1 hr by fluorescence assay
Chain of Histone deacetylase 1 (Q13547 whole entry): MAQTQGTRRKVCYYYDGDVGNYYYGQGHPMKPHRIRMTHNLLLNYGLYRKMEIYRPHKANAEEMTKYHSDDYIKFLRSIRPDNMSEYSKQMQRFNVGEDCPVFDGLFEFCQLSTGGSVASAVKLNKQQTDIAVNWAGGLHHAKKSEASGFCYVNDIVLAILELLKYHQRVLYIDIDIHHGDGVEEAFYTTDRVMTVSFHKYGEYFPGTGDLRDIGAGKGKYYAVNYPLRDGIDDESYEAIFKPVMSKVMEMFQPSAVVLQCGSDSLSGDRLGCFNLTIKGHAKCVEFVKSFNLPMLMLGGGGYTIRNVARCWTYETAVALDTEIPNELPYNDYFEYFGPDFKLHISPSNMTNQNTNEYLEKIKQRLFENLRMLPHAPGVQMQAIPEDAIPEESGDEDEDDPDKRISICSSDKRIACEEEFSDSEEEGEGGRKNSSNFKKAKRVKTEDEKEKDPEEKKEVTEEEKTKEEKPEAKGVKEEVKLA

A-375 [6] = test: Antiproliferative activity against human A375 cells after 72 hrs by CCK8 assay; format: functional, cell-based; conditions: for pIC50: A-375, 72 h
Outline: (§1)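 CCK-8 viability read-out on four human cancer lines (HepG2, A549, HCT116, A375) over a range of concentrations. IC50 is the concentration that reduces viability to 50%. Values are means of three experiments.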

A-375 [7] = test: Induction of apoptosis in human A375 cells assessed as late apoptotic cells at 2 uM after 72 hrs by Annexin/propidium iodide staining based flow cytometry (reference value: 6.95%); format: functional
A-375 [8] = test: Cell cycle arrest in human A375 cells assessed as accumulation at G2/M phase at 8 uM after 72 hrs by propidium iodide staining based flow cytometry (reference value: 12.6%); format: functional
A-375 [9] = test: Anticlonogenic activity against human A375 cells after 7 days by crystal violet staining based assay; format: functional, cell-based
A-375 [10] = test: Induction of apoptosis in human A375 cells assessed as late apoptotic cells at 16 uM after 72 hrs by Annexin/propidium iodide staining based flow cytometry (reference value: 6.95%); format: functional
[11] = biological target: Histone deacetylase (Homo sapiens) (UniProt Q13547+O15379+Q9UBN7+Q92769+Q9UQL6+Q8WUI4+Q9BY41+Q96DB2+P56524+Q9UKV0+Q969S8); test: Inhibition of HDAC in human HeLa nuclear extract up to 10000 uM preincubated with cells followed by flour de lys-green substrate addition measured after 1 hr by fluorescence assay
A-375 [12] = test: Induction of apoptosis in human A375 cells assessed as live cells at 8 uM after 72 hrs by Annexin/propidium iodide staining based flow cytometry (reference value: 86.07%); format: functional
HCT-116 = test: Antiproliferative activity against human HCT116 cells after 72 hrs by CCK8 assay; format: functional, cell-based; conditions: for pIC50: HCT-116, 72 h; outline: as §1
A-375 [13] = test: Induction of apoptosis in human A375 cells assessed as live cells at 2 uM after 72 hrs by Annexin/propidium iodide staining based flow cytometry (reference value: 86.07%); format: functional
Histone deacetylase 2 = Histone deacetylase 2 (Homo sapiens, UniProt Q92769); test: Inhibition of recombinant human HDAC2 preincubated with enzyme followed by flour de lys-green substrate addition measured after 1 hr by fluorescence assay
Chain of Histone deacetylase 2 (Q92769 whole entry): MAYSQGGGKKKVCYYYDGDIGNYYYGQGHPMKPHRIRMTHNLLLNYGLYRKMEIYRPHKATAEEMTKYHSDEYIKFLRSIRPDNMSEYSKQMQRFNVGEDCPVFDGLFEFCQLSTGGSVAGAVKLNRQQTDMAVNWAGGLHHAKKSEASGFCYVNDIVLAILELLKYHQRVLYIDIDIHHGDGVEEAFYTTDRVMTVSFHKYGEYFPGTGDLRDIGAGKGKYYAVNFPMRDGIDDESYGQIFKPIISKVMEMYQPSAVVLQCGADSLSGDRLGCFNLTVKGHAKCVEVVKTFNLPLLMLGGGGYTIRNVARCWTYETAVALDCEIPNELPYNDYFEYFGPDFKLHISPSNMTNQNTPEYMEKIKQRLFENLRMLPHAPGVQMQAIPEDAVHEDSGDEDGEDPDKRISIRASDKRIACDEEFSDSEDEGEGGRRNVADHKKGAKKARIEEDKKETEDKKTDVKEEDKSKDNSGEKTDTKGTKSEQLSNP

A-375 [14] = test: Induction of apoptosis in human A375 cells assessed as early apoptotic cells at 8 uM after 72 hrs by Annexin/propidium iodide staining based flow cytometry (reference value: 1.62%); format: functional
A-375 [15] = test: Induction of apoptosis in human A375 cells assessed as early apoptotic cells at 2 uM after 72 hrs by Annexin/propidium iodide staining based flow cytometry (reference value: 1.62%); format: functional
A-375 [16] = test: Cell cycle arrest in human A375 cells assessed as accumulation at S phase at 8 uM after 72 hrs by propidium iodide staining based flow cytometry (reference value: 3.8%); format: functional
[17] = biological target: T1, Protein deacetylase HDAC6 (Homo sapiens, UniProt Q9UBN7); test: Inhibition of recombinant human His-tagged HDAC6 expressed in baculovirus infected insect cells preincubated with enzyme followed by flour de lys-green substrate addition measured after 1 hr by fluorescence assay
T1 sequence (Q9UBN7 whole entry): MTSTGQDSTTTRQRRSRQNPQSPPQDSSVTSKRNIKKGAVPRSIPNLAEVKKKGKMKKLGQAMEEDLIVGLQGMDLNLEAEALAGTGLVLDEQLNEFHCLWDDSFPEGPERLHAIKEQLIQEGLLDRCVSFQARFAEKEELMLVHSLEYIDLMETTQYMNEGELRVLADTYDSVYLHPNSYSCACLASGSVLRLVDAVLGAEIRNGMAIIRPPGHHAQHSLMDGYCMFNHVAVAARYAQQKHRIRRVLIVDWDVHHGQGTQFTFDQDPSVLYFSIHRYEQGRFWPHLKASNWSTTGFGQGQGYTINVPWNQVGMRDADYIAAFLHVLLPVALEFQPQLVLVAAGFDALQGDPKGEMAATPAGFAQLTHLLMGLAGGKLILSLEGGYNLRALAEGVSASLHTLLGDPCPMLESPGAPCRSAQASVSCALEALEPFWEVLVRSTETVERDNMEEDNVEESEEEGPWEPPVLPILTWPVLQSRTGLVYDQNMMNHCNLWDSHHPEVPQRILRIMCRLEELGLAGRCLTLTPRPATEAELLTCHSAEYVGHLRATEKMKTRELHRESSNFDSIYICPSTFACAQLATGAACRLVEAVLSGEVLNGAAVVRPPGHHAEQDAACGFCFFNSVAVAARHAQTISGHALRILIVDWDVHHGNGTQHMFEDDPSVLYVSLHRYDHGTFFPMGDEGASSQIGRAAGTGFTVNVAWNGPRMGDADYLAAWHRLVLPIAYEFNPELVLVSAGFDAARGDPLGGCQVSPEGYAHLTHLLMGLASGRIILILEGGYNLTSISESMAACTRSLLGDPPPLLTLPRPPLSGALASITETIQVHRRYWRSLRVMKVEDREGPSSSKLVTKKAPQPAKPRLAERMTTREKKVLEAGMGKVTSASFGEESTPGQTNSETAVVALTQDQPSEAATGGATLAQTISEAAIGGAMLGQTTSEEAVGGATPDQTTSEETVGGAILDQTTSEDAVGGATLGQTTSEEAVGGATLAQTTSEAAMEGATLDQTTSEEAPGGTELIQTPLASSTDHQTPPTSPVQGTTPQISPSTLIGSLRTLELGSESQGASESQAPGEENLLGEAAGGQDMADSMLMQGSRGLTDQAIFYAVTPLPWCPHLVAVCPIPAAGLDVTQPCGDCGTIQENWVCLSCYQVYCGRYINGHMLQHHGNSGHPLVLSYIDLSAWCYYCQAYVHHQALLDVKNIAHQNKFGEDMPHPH

A-375 [18] = test: Induction of apoptosis in human A375 cells assessed as late apoptotic cells at 8 uM after 72 hrs by Annexin/propidium iodide staining based flow cytometry (reference value: 6.95%); format: functional
A-375 [19] = test: Induction of apoptosis in human A375 cells assessed as early apoptotic cells at 16 uM after 72 hrs by Annexin/propidium iodide staining based flow cytometry (reference value: 1.62%); format: functional
A-375 [20] = test: Induction of apoptosis in human A375 cells assessed as necrotic cells at 8 uM after 72 hrs by Annexin/propidium iodide staining based flow cytometry (reference value: 1.36%); format: functional
A549 = test: Antiproliferative activity against human A549 cells after 72 hrs by CCK8 assay; format: functional, cell-based; conditions: for pIC50: A549, 72 h; outline: as §1
HepG2 = test: Antiproliferative activity against human HepG2 cells after 72 hrs by CCK8 assay; format: functional, cell-based; conditions: for pIC50: HepG2, 72 h; outline: as §1
A-375 [21] = test: Anticlonogenic activity against human A375 cells at 2 to 16 uM after 7 days by crystal violet staining based assay; format: functional, cell-based

SMILES	Activity (A-375 [1]) [%]	Activity (A-375 [2]) [%]	Activity (Homo sapiens) [%]	Activity (A-375 [3]) [%]	Activity (A-375 [5]) [%]	pIC50 (A-375 [6])	Activity (A-375 [7]) [%]	Activity (A-375 [8]) [%]	Activity (A-375 [10]) [%]	Activity (A-375 [12]) [%]	pIC50 (HCT-116)	Activity (A-375 [13]) [%]	Activity (A-375 [14]) [%]	Activity (A-375 [15]) [%]	Activity (A-375 [16]) [%]	Activity (A-375 [18]) [%]	Activity (A-375 [19]) [%]	Activity (A-375 [20]) [%]	pIC50 (A549)	pIC50 (HepG2)	also measured
O=C(CCCCCCC(=O)Nc1ccc(N(CCCl)CCCl)cc1)NO	27.7	2.75	224	30.42	2.07	5.21	10.26	66.5	53.54	50.76	5.49	84.36	16.02	3.31	5.8	29.95	13.29	3.27	5.36	5.21	Activity (A-375 [4]): Dose-dependent effect; pIC50 (Histone deacetylase 1): 6.57; Activity (A-375 [6]): Dose-dependent effect; Activity (A-375 [9]): Dose-dependent effect; inhibition [11]: Active; Activity (HCT-116): Dose-dependent effect; pIC50 (Histone deacetylase 2): 6.62; pIC50 [17]: 6.21; Activity (A549): Dose-dependent effect; Activity (HepG2): Dose-dependent effect
O=C(O)CCCc1ccc(N(CCCl)CCCl)cc1 [CHLORAMBUCIL]	47	6.44	129	71.14	1.36	4.16	6.95	47.6	18.21	87.14	4.24	90.07	2.11	1.62	5.4	8.41	4.21	2.34	4.65	3.95	Activity (A-375 [21]): Active
